According to ChEMBL document CHEMBL4145474, “Discovery of novel piperonyl derivatives as diapophytoene desaturase inhibitors for the treatment of methicillin-, vancomycin- and linezolid-resistant Staphylococcus aureus infections” (Eur J Med Chem, 2018):
Calls of active or inactive are those of the source. No cut-off for these calls is given here.

How the values were obtained:
Staphylococcus aureus [1] = assay: Inhibition of pigmentation in wild type Staphylococcus aureus Newman after 48 hrs by spectrophotometric method; assay type: functional, organism-based
Outline: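 S. aureus Newman was grown in TSB 48 h at 37 °C with a concentration series of compound in DMSO, in duplicate. Controls were a DMSO vehicle and a nonpigmented CrtN mutant. Cells were washed twice in 0.01 M PBS and pigment extracted in methanol. A450 was measured and IC50 derived by curve fitting.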

HepG2 = assay: Cytotoxicity against human HepG2 cells assessed as reduction in cell viability after 72 hrs by CCK-8 assay; assay type: functional; conditions: HepG2, 72 h
Outline: (§1)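 HepG2 or HEK-293T cells were seeded at 5000 per well and grown 24 h at 37 °C, 5% CO₂. Cells were then exposed to compound for 72 h; compound came from DMSO, diluted in medium to final DMSO <0.4%, with a DMSO-matched vehicle control. Viability was read by 10% CCK-8 for 1 h, absorbance 450 nm, in triplicate.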

HEK-293T = assay: Cytotoxicity against HEK293T cells assessed as reduction in cell viability after 72 hrs by CCK-8 assay; assay type: functional; conditions: Homo sapiens; outline: as §1
[2] = Solubility of the compound in water by UV analysis; assay type: physicochemical
Staphylococcus aureus [3] = assay: Antibacterial activity against vancomycin-intermediate methicillin-resistant Staphylococcus aureus Mu50 infected in BALB/c mouse assessed as decrease in bacterial survival in mouse liver at 0.4 mg, ip bid administered 4.5 days measured after 90 hrs; assay type: functional, organism-based
Outline: (§2)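 6–8-week-old female BALB/c mice (SPF) dosed intraperitoneally twice daily over 4.5 d at 0.1 or 0.4 mg/bid. Pre-treatment started before infection; post-treatment started 6 h after infection. Vancomycin and linezolid controls given as pre-treatment at 0.4 mg/bid. Retro-orbital inoculation: Mu50 1.1 × 10⁹ CFU, NRS271 1.8 × 10⁸ CFU. Kidneys and livers homogenised in PBS/0.01% Triton X-100 and plated on TSA for CFU.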

Staphylococcus aureus [4] = assay: Antibacterial activity against methicillin/linezolid-resistant Staphylococcus aureus NRS271 infected in BALB/c mouse assessed as decrease in bacterial survival in mouse liver at 0.4 mg, ip bid administered 4.5 days measured after 90 hrs; assay type: functional, organism-based; outline: as §2
Staphylococcus aureus [5] = assay: Antibacterial activity against wild type Staphylococcus aureus Newman infected in BALB/c mouse assessed as decrease in bacterial load in mouse liver at 0.4 mg, ip bid administered 4.5 days measured after 90 hrs relative to control; assay type: functional
Staphylococcus aureus [6] = assay: Antibacterial activity against wild type Staphylococcus aureus Newman assessed as bacterial survival at 1 uM after 24 hrs by H2O2 killing assay (reference value: 26.67%); assay type: functional

Compound | IC50 (Staphylococcus aureus [1]) | other results
C/C=C/CN(C)Cc1ccc2c(c1)OCO2 | > 1000 nM | 
CN(C/C=C/C1CCCC1)Cc1ccc2c(c1)OCO2 | > 1000 nM | 
CN(C/C=C/c1ccc(F)cc1)Cc1ccc2c(c1)OCO2 | 58.4 nM | 
CN(C/C=C/C1CCCCC1)Cc1ccc2c(c1)OCO2 | > 1000 nM | 
CN(C/C=C/c1ccccc1F)Cc1ccc2c(c1)OCO2 | 121 nM | 
Cc1cccc(/C=C/CN(C)Cc2ccc3c(c2)OCO3)c1 | 372 nM | 
Cc1ccccc1/C=C/CN(C)Cc1ccc2c(c1)OCO2 | > 1000 nM | 
CN(C/C=C/c1ccccc1)Cc1ccc2c(c1)OCO2 | > 1000 nM | 
CC(C)N(C/C=C/c1ccc(C(F)(F)F)cc1F)Cc1ccc2c(c1)OCO2 | > 1000 nM | 
CC(=O)NC[C@H]1CN(c2ccc(N3CCOCC3)c(F)c2)C(=O)O1 [LINEZOLID] |  | Activity (Staphylococcus aureus [3]): Active; Activity (Staphylococcus aureus [4]): Active; Activity (Staphylococcus aureus [5]): 1.41 deltalog10CFU
COc1ccc(/C=C/CN(C)Cc2ccc3c(c2)OCO3)cc1F | 112 nM | 
CC(=O)N[C@@H](CS)C(=O)O [ACETYLCYSTEINE] |  | survival at 1 µM (Staphylococcus aureus [6]): 57.3%
CN(CCCc1ccc(C(F)(F)F)cc1F)Cc1ccc2c(c1)OCO2 | > 1000 nM | 
CN(C/C=C/c1ccccc1C(F)(F)F)Cc1ccc2c(c1)OCO2 | 28.8 nM | 
CN(C/C=C/c1cccc(Cl)c1)Cc1ccc2c(c1)OCO2 | 576 nM | 
CN(C/C=C/c1cccs1)Cc1ccc2c(c1)OCO2 | > 1000 nM | 

Compound | IC50 (Staphylococcus aureus [1]) | other results
CN(C/C=C/c1ccc([N+](=O)[O-])cc1)Cc1ccc2c(c1)OCO2 | 82.6 nM | 
CN(C/C=C/c1ccccc1Cl)Cc1ccc2c(c1)OCO2 | > 1000 nM | 
CN(C/C=C/c1ccco1)Cc1ccc2c(c1)OCO2 | > 1000 nM | 
CN(C/C=C/c1cccc2ccccc12)Cc1ccc2c(c1)OCO2 | > 1000 nM | 
CCN(C/C=C/c1ccc(C(F)(F)F)cc1F)Cc1ccc2c(c1)OCO2 | > 1000 nM | 
C[C@@H]1[C@H](O)[C@@H](C)/C=C/C=C/C=C/C=C/C=C/C=C/C=C/[C@H](O[C@@H]2O[C@H](C)[C@@H](O)[C@H](N)[C@@H]2O)C[C@@H]2O[C@](O)(C[C@@H](O)C[C@@H](O)[C@H](O)CC[C@@H](O)C[C@@H](O)CC(=O)O[C@H]1C)C[C@H](O)[C@H]2C(=O)O [AMPHOTERICIN B] |  | CC50 (HepG2): 28600 nM; CC50 (HEK-293T): 36500 nM
C/C(=C\c1ccc(C(F)(F)F)cc1F)CN(C)Cc1ccc2c(c1)OCO2 | > 1000 nM | 
COc1ccccc1/C=C/CN(C)Cc1ccc2c(c1)OCO2 | > 1000 nM | 
CN(C/C=C/c1ccc(C(F)(F)F)c(F)c1)Cc1ccc2c(c1)OCO2 | 57 nM | 
CN(Cc1ccc2c(c1)OCO2)C[C@@H]1C[C@H]1c1ccc(C(F)(F)F)cc1F | > 1000 nM | 
Fc1cc(C(F)(F)F)ccc1/C=C/CNCc1ccc2c(c1)OCO2 | > 1000 nM | 
CN(C/C=C/c1cccc(F)c1)Cc1ccc2c(c1)OCO2 | 412 nM | 
CN(C/C=C/c1cccc(C(F)(F)F)c1)Cc1ccc2c(c1)OCO2 | 523 nM | 
CN[C@H](CC(C)C)C(=O)N[C@H]1C(=O)N[C@@H](CC(N)=O)C(=O)N[C@H]2C(=O)N[C@H]3C(=O)N[C@H](C(=O)N[C@H](C(=O)O)c4cc(O)cc(O)c4-c4cc3ccc4O)[C@H](O)c3ccc(c(Cl)c3)Oc3cc2cc(c3O[C@@H]2O[C@H](CO)[C@@H](O)[C@H](O)[C@H]2O[C@H]2C[C@](C)(N)[C@H](O)[C@H](C)O2)Oc2ccc(cc2Cl)[C@H]1O [VANCOMYCIN] |  | Activity (Staphylococcus aureus [5]): 2.13 deltalog10CFU
COc1cccc(/C=C/CN(C)Cc2ccc3c(c2)OCO3)c1 | > 1000 nM | 

Second part, led by results:

IC50 (Staphylococcus aureus [1]) | Compound | other results
17.9 nM | CN(CC#Cc1ccc(C(F)(F)F)cc1F)Cc1ccc2c(c1)OCO2 | 
3.5 nM | CN(C/C=C/c1ccc(C(F)(F)F)cc1)Cc1ccc2c(c1)OCO2.Cl | CC50 (HepG2): 69200 nM; CC50 (HEK-293T): 133000 nM; solubility [2]: 13.5 mg/mL
15.7 nM | Cc1ccc(/C=C/CN(C)Cc2ccc3c(c2)OCO3)cc1 | 
4.2 nM | CCOc1ccc(/C=C/CN(C)Cc2ccc3c(c2)OCO3)cc1.Cl | CC50 (HepG2): 82600 nM; CC50 (HEK-293T): 122000 nM; solubility [2]: 24.2 mg/mL
3.9 nM | CN(C/C=C/c1ccc(-c2ccccc2)cc1)Cc1ccc2c(c1)OCO2.Cl | CC50 (HepG2): 53600 nM; CC50 (HEK-293T): 59100 nM; solubility [2]: 5.02 mg/mL
12.5 nM | CN(C/C=C/c1ccc(C#N)cc1)Cc1ccc2c(c1)OCO2 | 
9.1 nM | COc1ccc(/C=C/CN(C)Cc2ccc3c(c2)OCO3)cc1 | 
4.2 nM | CN(C/C=C/c1ccc(Cl)cc1)Cc1ccc2c(c1)OCO2.Cl | CC50 (HepG2): 141000 nM; CC50 (HEK-293T): 83800 nM; solubility [2]: 18.7 mg/mL
7.9 nM | COC(=O)c1ccc(/C=C/CN(C)Cc2ccc3c(c2)OCO3)cc1 | 
4 nM | CN(C/C=C/c1ccc2ccccc2c1)Cc1ccc2c(c1)OCO2.Cl | CC50 (HepG2): 60500 nM; CC50 (HEK-293T): 48300 nM; solubility [2]: 4.56 mg/mL
4.1 nM | CN(C/C=C/c1ccc(C(F)F)cc1)Cc1ccc2c(c1)OCO2.Cl | CC50 (HepG2): 138000 nM; CC50 (HEK-293T): 68000 nM; solubility [2]: 9.03 mg/mL
4.6 nM | CN(C/C=C/c1ccc(Br)cc1)Cc1ccc2c(c1)OCO2.Cl | CC50 (HepG2): 104000 nM; CC50 (HEK-293T): 68300 nM; solubility [2]: 17.5 mg/mL
17.6 nM | CN(C/C=C/c1ccc(Cl)cc1Cl)Cc1ccc2c(c1)OCO2 | 
5.2 nM | CN(C/C=C/c1ccc(C(C)(C)C)cc1)Cc1ccc2c(c1)OCO2 | 
3.8 nM | COc1ccc(/C=C/CN(C)Cc2ccc3c(c2)OCO3)c(F)c1.Cl | CC50 (HepG2): 120000 nM; CC50 (HEK-293T): 76800 nM; solubility [2]: 19.2 mg/mL
